M5 PAM: potentiates acetylcholine response at human M5 receptor; 360,000 tested, 0.3% active; activation, % at 3 µM; P08912; CHO-K1 hM5, Fluo-8 calcium, ACh EC20 PAM; 0% = ACh EC20, 100% = ACh EC100;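 active = activation above the run cutoff, the mean activation of all test compounds plus 3 SD, cut at about 18% in these data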
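Probe or stimulus: acetylcholine, EC20 level; Assay system: human M5 receptor in CHO-K1 cells; Schedule: compound preincubation 140 s before EC20 acetylcholine addition; Technique: intracellular calcium via Fluo-8 fluorescence; Dosing: single-point, 3 µM nominal; Read-out basis: percent activation from peak-over-basal fluorescence ratio, scaled EC20-to-EC100 acetylcholine; Repeats: one well per compound, no replicates.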
CHRM5 antagonist: antagonists of human muscarinic M5 receptor (CHRM5); CHO-hM5 cells, Fluo-8 calcium fluorescence, ACh EC80; AID 624040; 360,000 tested, 0.59% active; inhibition, % at 3 µM; P08912;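 active = inhibition above a per-plate cutoff, the mean of that plate's test compounds plus 3 SD, cut at about 27% in these data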;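 note: 0% = acetylcholine EC80 with DMSO and 100% = DMSO without agonist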
CHRM4 PAM: CHRM4 positive allosteric modulation | 360,000 tested, 0.4% active | CHO-K1 hM4/Gqi5, Fluo-8 calcium fluorescence, ACh EC20; 0% = ACh EC20, 100% = maximal ACh | P08173 | activation, % at 3 µM;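 active = activation above its plate's cutoff, the mean activation of sample wells plus 3 SD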
Target sequence (P08173 whole entry, looked up): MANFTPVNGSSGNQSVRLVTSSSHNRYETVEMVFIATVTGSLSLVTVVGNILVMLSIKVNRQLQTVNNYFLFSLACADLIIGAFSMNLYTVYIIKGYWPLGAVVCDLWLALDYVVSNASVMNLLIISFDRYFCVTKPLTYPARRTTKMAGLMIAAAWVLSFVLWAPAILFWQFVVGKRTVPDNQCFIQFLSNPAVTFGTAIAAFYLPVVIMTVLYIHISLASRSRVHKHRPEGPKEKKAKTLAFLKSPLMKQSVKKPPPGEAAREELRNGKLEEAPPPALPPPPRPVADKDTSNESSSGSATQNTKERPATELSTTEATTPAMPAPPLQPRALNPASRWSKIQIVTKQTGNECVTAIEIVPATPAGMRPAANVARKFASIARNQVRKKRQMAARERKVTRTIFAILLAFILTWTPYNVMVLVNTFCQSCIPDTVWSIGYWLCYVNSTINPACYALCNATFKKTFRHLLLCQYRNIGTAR
M5 ag: agonists of human muscarinic M5 receptor (CHRM5). CHO-K1 hM5 cells, Fluo-8 calcium fluorescence; 0% DMSO wells, 100% maximal acetylcholine response. activation, % at 3 µM. 360,000 tested, 0.19% active. AID 624037;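 active = activation above the run's mean over test compounds plus 3 SD, cut at about 23% in these data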;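 note: signal is peak over basal fluorescence ratio across the kinetic read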
M4 ag: CHRM4 agonism in calcium assay; CHO-K1 hM4/Gqi5, Fluo-8 calcium fluorescence; vehicle 0%, full acetylcholine response 100%; 360,000 tested, 0.14% active; AID 624127; activation, % at 3 µM; P08173;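 active = activation above the run mean over all test wells plus 3 SD, cut at about 32% in these data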;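 note: peak over basal fluorescence ratio per well then scaled between controls; 0% = DMSO wells and 100% = acetylcholine at EC100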
CHRM4 antagonist: antagonists of human muscarinic M4 receptor (CHRM4) | P08173 | CHO-hM4 cells, ACh EC80, Fluo-8 calcium fluorescence | inhibition, % at 3 µM | 360,000 tested, 0.73% active | AID 624125;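 active = inhibition above its plate's cutoff, the mean inhibition of sample wells plus 3 SD, cut at about 27% in these data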;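 note: 0% = acetylcholine EC80 with DMSO and 100% = DMSO without agonist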
* marks the source's active call; other numbers are inactive results. Sampled rows, rich in hits. Any-hit rate of the full collection: about 1.9%.

SMILES | M5 PAM | CHRM5 antagonist | CHRM4 PAM | M5 ag | M4 ag | CHRM4 antagonist
O=C(N/N=C/C(Br)=C\c1ccccc1)c1cccs1 | 23* | -29 | -1 | 6 | 2 | -4
Cc1ccccc1C(=O)O/N=C(\c1ccccc1)c1ccccn1 | 6 | -6 | 22* | -2 | 3 | -4
Cc1c(C(=O)NCCC2=CCCCC2)oc2ccc(S(=O)(=O)N3CCC4(CC3)OCCO4)cc12 | -18 | 22 | -22 | 1 | 15 | 34*
Cc1cccc(N2C(=O)c3cccc4c(N(C)CCO)ccc(c34)C2=O)c1 | -17 | 23 | -25 | 42* | 38* | 21
CCC1CCCCN1CCCNC(=O)CSc1nc2nc(C)c(Cc3ccccc3)c(C)n2n1 (stereo not drawn) | -7 | 9 | -12 | -8 | 2 | 8
O=c1c2cccnc2n(-c2ccccc2)n1Cc1ccc(Cl)cc1 | -3 | 3 | 22* | -2 | 0 | -2
O=C(NN=C1CCCC1)c1n[nH]c2c1CCC2 | 7 | -6 | 27* | 2 | 1 | -1
CCNC(=O)CC1C(=O)N(c2ccccc2)C(=O)N1CCC(C)C (stereo not drawn) | 5 | 8 | 25* | -2 | 0 | -4
CCC(C)[C@H](NC(=O)NCc1cccc(OC)c1)C(=O)O (stereo partly drawn) | -2 | -3 | 1 | 1 | 1 | 0
Cc1ccc(NS(=O)(=O)c2ccc(C3CCCCC3)cc2)cc1 | -18 | 27* | -18 | 5 | 12 | 49*
COCCNC(=S)N1CCN(c2cccc(C)c2C)CC1 | -17 | 28* | -5 | 1 | 16 | 7
C=CCN1C(=O)c2ccc(C(=O)NCCOc3ccccc3F)cc2C1=O | 7 | 2 | 8 | -3 | 2 | -6
Cc1ccc(S(=O)(=O)N2CCCC2c2nc3ccccc3s2)cc1 (stereo not drawn) | 18* | -4 | 8 | -8 | 0 | 5
CC1CCCN(S(=O)(=O)c2ccc(Br)s2)C1 (stereo not drawn) | 1 | -5 | -1 | -6 | -1 | 4
CCOC(=O)c1cnc2ccc(OCC)cc2c1N1CCN(c2ccccc2)CC1 | -33 | -4 | -8 | -15 | -1 | 0
CN(C)S(=O)(=O)c1ccc(C(=O)N2CCN=C2SCc2cccnc2)cc1 | 4 | -1 | 19* | -5 | 2 | 14
C=CCN(CC=C)Cc1cc(=O)oc2cc(C)ccc12 | 3 | -7 | 6 | -2 | -2 | -15
CCN(CC)S(=O)(=O)c1ccc(N2CCOCC2)c(NC(=O)CSCc2c(C)noc2C)c1 | -3 | 11 | 1 | -3 | 0 | -1
Cc1nnc2c(NCCC(C)C)nc3ccccc3n12 | -4 | 6 | 0 | -1 | 0 | -3
Cc1cc(C)nc(/N=C(\N)N(Cc2ccccc2)Cc2ccccc2)n1 | -23 | 92* | -22 | -9 | 6 | 39*
COc1ccc(OCC(=O)NNC(=S)NC(=O)C2CC2)cc1 | -2 | -6 | 9 | -4 | 0 | -11
COc1cccc(C(c2nnnn2C2CCCCC2)N2CCN(C/C=C/c3ccccc3)CC2)c1OC (stereo not drawn) | -23 | 41* | -16 | -8 | 0 | 29*
CC1(C)Cc2nc3sc(C(=O)NCCCO)c(N)c3cc2CS1 | -3 | -4 | 9 | -1 | 1 | -5
COc1ccccc1N(C(C)=O)C1=C(Cl)C(=O)c2ccccc2C1=O | -8 | 35* | -12 | 1 | 2 | 90*
CC(=O)NC1=NN(C(C)=O)C2(S1)C(=O)N(C(C)C)c1ccc(C)cc12 (stereo not drawn) | -4 | 8 | -5 | 1 | 0 | 11
S=c1[nH]nc(-c2ccc(Br)cc2)n1-c1ccc2c(c1)OCCO2 | 8 | -3 | -6 | -2 | 0 | -1
O=C(CS(=O)(=O)c1ccccc1Cl)N1CCOCC1 | -6 | 10 | 3 | -2 | 0 | -8

From PubChem BioAssay
